For one molecule, Activity, Ratio IC50 and Vd results are on record in ChEMBL document CHEMBL4261600 (Eur J Med Chem, 2018).

Data set [1] deals with Serine/threonine-protein kinase DCLK3 (Homo sapiens) (UniProt Q9C098). Briefly: Binding affinity to wild-type human partial length DCAMKL3 (E140 to V628 residues) expressed in bacterial expression system assessed as remaining unbound target protein level at 1000 nM by Kinomescan method relative to control.
Data set [2] deals with Receptor-type tyrosine-protein kinase FLT3 (Homo sapiens) (UniProt P36888). The data set is described as follows: Binding affinity to wild-type human partial length autoinhibited FLT3 (H564 to Y969 residues) expressed in mammalian expression system assessed as remaining unbound target protein level at 1000 nM by Kinomescan method relative to control.
Data set [3] concerns the target cAMP-dependent protein kinase catalytic subunit PRKX (Homo sapiens) (UniProt P51817). The data set is described as follows: Binding affinity to wild-type human partial length PRKX (M1 to F358 residues) expressed in bacterial expression system assessed as remaining unbound target protein level at 1000 nM by Kinomescan method relative to control.
Data set [4] deals with Inhibitor of nuclear factor kappa-B kinase subunit alpha (Homo sapiens) (UniProt O15111). Briefly: Binding affinity to wild-type human full length IKK-alpha (M1 to E745 residues) expressed in mammalian expression system assessed as remaining unbound target protein level at 1000 nM by Kinomescan method relative to control. A digest of the protocol: (§1)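 Single-point competition binding screen across a panel of 468 kinases and mutants, with the inhibitor at 1 μM. Binding is read out as percent of a DMSO control, and targets below 1 percent control were classed as strong binders.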

In data set [5] the target is Discoidin domain-containing receptor 2 (Homo sapiens) (UniProt Q16832). The data set is described as follows: Binding affinity to wild-type human partial length DDR2 (V555 to E855 residues) expressed in mammalian expression system assessed as remaining unbound target protein level at 1000 nM by Kinomescan method relative to control.
Data set [6] deals with Membrane-associated tyrosine- and threonine-specific cdc2-inhibitory kinase (Homo sapiens) (UniProt Q99640). Briefly: Binding affinity to wild-type human partial length PKMYT1 (A88 to G366 residues) expressed in bacterial expression system assessed as remaining unbound target protein level at 1000 nM by Kinomescan method relative to control.
For data set [7], the target named is Proto-oncogene tyrosine-protein kinase ROS (Homo sapiens) (UniProt P08922). Briefly: Binding affinity to wild-type human partial length ROS1 (A1921 to N2240 residues) expressed in bacterial expression system assessed as remaining unbound target protein level at 1000 nM by Kinomescan method relative to control.
Data set [8] concerns the target Serine/threonine-protein kinase PLK2 (Homo sapiens) (UniProt Q9NYY3). Briefly: Binding affinity to wild-type human partial length PLK2 (H58 to F354 residues) expressed in mammalian expression system assessed as remaining unbound target protein level at 1000 nM by Kinomescan method relative to control.
Data set [9] concerns the target Mitogen-activated protein kinase 12 (Homo sapiens) (UniProt P53778). The data set is described as follows: Binding affinity to wild-type human full length p38-gamma (M1 to L367 residues) expressed in mammalian expression system assessed as remaining unbound target protein level at 1000 nM by Kinomescan method relative to control. A digest of the protocol: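 KINOMEscan competition binding profile across a panel of 468 kinases and mutants, with the inhibitor tested at a single concentration of 1 μM. Binding is reported as percent of control, meaning signal relative to a DMSO control.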

The target in data set [10] is Activin receptor type-2B (Homo sapiens) (UniProt Q13705). The data set is described as follows: Binding affinity to wild-type human ACVR2B (H169 to D504 residues) expressed in bacterial expression system assessed as remaining unbound target protein level at 1000 nM by Kinomescan method relative to control. A digest of the protocol:
as §1

Data set [11] addresses Activated CDC42 kinase 1 (Homo sapiens) (UniProt Q07912). Briefly: Binding affinity to wild-type human partial length TNK2 (S159 to D474 residues) expressed in bacterial expression system assessed as remaining unbound target protein level at 1000 nM by Kinomescan method relative to control.
Data set [12] deals with Phosphatidylinositol 4,5-bisphosphate 3-kinase catalytic subunit alpha isoform (Homo sapiens), P42336 [Q546K]. Briefly: Binding affinity to human partial length PIK3CA Q546K mutant (R108 to N1068 residues) expressed in mammalian expression system assessed as remaining unbound target protein level at 1000 nM by Kinomescan method relative to control. The gist of the method:
(§2)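 KINOMEscan competition-binding profiling across the panel of 468 kinases and mutants, with inhibitor tested at 1 μM. Binding is expressed as percent of control, with DMSO as the reference control.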

The target in data set [13] is Epidermal growth factor receptor (Homo sapiens) (UniProt P00533). Briefly: Binding affinity to wild-type human partial length EGFR (R669 to V1011 residues) expressed in bacterial expression system assessed as remaining unbound target protein level at 1000 nM by Kinomescan method relative to control.
For the next data set, the species on record is Homo sapiens. The data set is described as follows: Selectivity ratio of IC50 for recombinant GST-tagged human full length CDK14/cyclin Y (2 to end residues) to IC50 for recombinant full length His-tagged human CDK9/CyclinT1.
In data set [14] the target is Mitogen-activated protein kinase kinase kinase kinase 5 (Homo sapiens) (UniProt Q9Y4K4). The data set is described as follows: Binding affinity to wild-type human partial length MAP4K5 (M1 to P297 residues) expressed in bacterial expression system assessed as remaining unbound target protein level at 1000 nM by Kinomescan method relative to control. The gist of the method:
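KINOMEscan binding panel of 468 kinases/mutants. Inhibitor was tested at a single concentration of 1 μM. Binding is reported as percent of control, defined relative to a DMSO control.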

Data set [15] concerns Phosphatidylinositol 4,5-bisphosphate 3-kinase catalytic subunit alpha isoform (Homo sapiens), P42336 [E542K]. Briefly: Binding affinity to human partial length PIK3CA E542K mutant (R108 to N1068 residues) expressed in mammalian expression system assessed as remaining unbound target protein level at 1000 nM by Kinomescan method relative to control. A digest of the protocol:
as §2

In data set [16] the target is Mitogen-activated protein kinase kinase kinase 3 (Homo sapiens) (UniProt Q99759). Briefly: Binding affinity to wild-type human partial length MAP3K3 (E320 to Y626 residues) expressed in mammalian expression system assessed as remaining unbound target protein level at 1000 nM by Kinomescan method relative to control.
A short description of data set [17]: Apparent volume of distribution in mouse at 3 mg/kg, iv by LC-MS/MS analysis. Particulars: in vivo, read-out: Vz. It counts as ADME, organism-based. The gist of the method: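 Non-compartmental PK. Male SD rats 190-210 g, mice and beagle dogs acclimatized one week, fasted 12 h with water, split into iv and po groups (mice 48, rats 6, dogs 6). iv 3/3/2 mg/kg (mice/rats/dogs); po 10/20/10 mg/kg; vehicle DMSO in 5% glucose water. Blood at 2 or 5 to 720 min; plasma protein-precipitated with methanol, caffeine internal standard, LC-MS/MS.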

Data set [18] relates to Mast/stem cell growth factor receptor Kit (Homo sapiens), P10721 [V559D]. Briefly: Binding affinity to human partial length KIT V559D mutant (Y545 to D952 residues) expressed in bacterial expression system assessed as remaining unbound target protein level at 1000 nM by Kinomescan method relative to control. A digest of the protocol: as §2
The test system of a further data set is HL-60. Briefly: Induction of apoptosis in human HL60 cells assessed as decrease in BCL-2 level up to 3 uM after 2 hrs by immunoblotting analysis. It counts as functional, cell-based. On the technique in general: In western blotting, separated proteins are transferred to a membrane and probed.

Activity calls are given as the source filed them. No cut-off for these calls is given here.

Mitogen-activated protein kinase 12 (Homo sapiens), sequence (P53778 whole entry, the tested form may be a part): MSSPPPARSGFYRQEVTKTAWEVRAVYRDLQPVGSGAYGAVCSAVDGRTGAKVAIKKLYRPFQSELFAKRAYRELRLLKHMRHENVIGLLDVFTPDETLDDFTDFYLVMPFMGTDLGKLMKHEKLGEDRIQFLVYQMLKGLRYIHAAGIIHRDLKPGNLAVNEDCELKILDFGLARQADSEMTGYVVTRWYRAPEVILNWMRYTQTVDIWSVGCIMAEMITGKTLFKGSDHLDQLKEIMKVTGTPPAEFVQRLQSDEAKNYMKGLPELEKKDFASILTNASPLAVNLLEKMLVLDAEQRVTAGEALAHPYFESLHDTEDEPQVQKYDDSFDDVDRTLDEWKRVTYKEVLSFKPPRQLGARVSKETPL
Mast/stem cell growth factor receptor Kit (Homo sapiens), P10721 [V559D], sequence (P10721 whole entry V559D, the tested form may be a part): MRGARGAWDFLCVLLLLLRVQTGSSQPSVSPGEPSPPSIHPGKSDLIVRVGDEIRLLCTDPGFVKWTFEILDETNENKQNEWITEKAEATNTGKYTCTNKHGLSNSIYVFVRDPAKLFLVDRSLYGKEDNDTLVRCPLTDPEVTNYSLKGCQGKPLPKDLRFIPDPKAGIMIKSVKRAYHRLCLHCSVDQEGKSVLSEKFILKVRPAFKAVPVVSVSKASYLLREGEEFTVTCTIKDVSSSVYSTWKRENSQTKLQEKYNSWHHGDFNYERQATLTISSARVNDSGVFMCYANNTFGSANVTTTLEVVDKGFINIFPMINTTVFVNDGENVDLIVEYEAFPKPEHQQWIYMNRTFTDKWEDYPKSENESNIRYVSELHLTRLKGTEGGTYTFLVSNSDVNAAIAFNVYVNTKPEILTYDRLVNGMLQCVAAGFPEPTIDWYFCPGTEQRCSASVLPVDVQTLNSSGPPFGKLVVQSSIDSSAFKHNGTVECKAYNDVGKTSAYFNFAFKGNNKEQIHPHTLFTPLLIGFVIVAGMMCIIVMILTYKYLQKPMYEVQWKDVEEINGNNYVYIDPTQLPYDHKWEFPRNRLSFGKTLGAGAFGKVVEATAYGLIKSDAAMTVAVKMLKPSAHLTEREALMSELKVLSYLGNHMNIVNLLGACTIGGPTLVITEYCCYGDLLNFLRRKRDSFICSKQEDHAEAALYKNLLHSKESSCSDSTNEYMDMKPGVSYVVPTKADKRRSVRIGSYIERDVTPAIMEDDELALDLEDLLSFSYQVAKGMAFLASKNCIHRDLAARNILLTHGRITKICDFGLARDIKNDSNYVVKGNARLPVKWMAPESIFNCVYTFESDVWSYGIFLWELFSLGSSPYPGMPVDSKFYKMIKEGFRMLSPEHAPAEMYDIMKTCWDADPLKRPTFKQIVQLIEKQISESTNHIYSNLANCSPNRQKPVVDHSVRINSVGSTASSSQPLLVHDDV
Phosphatidylinositol 4,5-bisphosphate 3-kinase catalytic subunit alpha isoform (Homo sapiens), P42336 [E542K], sequence (P42336 whole entry E542K, the tested form may be a part, canonical isoform): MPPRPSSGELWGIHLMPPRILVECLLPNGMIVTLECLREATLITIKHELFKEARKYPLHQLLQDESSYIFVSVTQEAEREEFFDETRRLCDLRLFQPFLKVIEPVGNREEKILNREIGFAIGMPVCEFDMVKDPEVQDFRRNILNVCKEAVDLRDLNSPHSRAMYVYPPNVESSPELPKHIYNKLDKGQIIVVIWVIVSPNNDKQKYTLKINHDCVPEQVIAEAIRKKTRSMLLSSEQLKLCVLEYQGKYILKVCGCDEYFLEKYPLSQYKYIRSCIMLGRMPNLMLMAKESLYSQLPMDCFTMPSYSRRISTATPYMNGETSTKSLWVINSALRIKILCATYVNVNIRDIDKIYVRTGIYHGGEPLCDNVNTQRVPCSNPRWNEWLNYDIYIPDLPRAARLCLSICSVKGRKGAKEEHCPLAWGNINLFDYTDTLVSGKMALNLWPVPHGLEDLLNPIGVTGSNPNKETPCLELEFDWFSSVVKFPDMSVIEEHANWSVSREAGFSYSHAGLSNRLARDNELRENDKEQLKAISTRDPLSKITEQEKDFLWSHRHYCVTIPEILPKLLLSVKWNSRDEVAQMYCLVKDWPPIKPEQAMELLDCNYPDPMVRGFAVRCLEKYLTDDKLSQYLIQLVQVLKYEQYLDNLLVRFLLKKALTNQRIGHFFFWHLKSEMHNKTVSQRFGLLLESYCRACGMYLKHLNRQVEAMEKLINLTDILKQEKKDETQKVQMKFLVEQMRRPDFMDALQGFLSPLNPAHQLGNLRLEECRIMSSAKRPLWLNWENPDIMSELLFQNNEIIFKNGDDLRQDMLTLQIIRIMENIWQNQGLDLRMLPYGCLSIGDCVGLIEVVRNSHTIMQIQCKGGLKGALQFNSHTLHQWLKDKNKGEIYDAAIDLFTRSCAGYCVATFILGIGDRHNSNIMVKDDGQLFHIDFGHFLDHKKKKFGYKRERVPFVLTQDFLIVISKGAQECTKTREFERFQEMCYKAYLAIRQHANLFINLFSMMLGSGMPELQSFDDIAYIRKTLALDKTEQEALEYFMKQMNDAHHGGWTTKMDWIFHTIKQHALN
Epidermal growth factor receptor (Homo sapiens), sequence (P00533 whole entry, the tested form may be a part): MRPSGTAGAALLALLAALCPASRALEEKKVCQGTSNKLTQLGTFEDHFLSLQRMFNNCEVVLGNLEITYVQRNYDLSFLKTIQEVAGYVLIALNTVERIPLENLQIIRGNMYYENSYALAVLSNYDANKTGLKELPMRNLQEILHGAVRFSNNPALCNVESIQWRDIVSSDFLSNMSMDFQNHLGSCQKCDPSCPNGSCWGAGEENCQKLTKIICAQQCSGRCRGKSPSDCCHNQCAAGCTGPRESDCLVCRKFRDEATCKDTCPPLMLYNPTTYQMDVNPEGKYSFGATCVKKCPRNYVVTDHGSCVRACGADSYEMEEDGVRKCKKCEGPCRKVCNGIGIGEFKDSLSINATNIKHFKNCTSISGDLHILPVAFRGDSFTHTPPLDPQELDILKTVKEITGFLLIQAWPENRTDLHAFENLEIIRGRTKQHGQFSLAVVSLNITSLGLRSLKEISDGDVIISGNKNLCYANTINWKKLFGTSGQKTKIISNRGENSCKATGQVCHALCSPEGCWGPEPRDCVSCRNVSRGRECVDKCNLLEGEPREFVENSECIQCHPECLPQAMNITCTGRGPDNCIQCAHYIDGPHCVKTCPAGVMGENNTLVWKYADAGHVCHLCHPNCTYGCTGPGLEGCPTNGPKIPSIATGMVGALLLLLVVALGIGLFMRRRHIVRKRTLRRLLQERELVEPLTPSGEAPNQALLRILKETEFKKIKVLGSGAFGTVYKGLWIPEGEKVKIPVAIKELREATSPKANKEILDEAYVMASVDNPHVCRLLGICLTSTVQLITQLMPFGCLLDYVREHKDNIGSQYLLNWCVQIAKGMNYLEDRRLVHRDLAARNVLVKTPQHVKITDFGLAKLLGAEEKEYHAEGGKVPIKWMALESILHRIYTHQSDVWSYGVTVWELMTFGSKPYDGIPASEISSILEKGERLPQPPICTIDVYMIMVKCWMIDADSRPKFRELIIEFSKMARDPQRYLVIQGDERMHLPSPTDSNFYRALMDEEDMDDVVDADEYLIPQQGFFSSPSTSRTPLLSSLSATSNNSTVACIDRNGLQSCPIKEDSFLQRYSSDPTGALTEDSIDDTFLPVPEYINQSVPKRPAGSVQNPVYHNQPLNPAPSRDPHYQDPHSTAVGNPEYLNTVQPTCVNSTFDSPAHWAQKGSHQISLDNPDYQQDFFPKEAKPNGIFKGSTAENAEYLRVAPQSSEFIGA
Serine/threonine-protein kinase PLK2 (Homo sapiens), sequence (Q9NYY3 whole entry, looked up, the tested form may be a part): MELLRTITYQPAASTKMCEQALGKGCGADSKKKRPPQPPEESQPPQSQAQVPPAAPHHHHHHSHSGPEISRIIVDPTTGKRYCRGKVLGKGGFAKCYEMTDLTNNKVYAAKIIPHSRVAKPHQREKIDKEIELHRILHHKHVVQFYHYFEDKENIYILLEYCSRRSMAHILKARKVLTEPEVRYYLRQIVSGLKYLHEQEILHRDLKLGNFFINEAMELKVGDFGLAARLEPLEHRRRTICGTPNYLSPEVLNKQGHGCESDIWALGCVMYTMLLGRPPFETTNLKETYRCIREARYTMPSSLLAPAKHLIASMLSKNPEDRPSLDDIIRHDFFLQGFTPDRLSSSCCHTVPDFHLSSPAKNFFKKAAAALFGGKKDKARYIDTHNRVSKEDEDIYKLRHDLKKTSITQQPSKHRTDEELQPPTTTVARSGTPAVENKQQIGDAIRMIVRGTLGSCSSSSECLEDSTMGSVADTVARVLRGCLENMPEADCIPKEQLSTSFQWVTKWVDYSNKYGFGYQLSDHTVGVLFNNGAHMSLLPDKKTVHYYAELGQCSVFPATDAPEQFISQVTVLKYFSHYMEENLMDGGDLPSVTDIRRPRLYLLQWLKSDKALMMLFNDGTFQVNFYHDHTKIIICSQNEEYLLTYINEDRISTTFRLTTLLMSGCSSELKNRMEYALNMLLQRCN
Activin receptor type-2B (Homo sapiens), sequence (Q13705 whole entry, the tested form may be a part): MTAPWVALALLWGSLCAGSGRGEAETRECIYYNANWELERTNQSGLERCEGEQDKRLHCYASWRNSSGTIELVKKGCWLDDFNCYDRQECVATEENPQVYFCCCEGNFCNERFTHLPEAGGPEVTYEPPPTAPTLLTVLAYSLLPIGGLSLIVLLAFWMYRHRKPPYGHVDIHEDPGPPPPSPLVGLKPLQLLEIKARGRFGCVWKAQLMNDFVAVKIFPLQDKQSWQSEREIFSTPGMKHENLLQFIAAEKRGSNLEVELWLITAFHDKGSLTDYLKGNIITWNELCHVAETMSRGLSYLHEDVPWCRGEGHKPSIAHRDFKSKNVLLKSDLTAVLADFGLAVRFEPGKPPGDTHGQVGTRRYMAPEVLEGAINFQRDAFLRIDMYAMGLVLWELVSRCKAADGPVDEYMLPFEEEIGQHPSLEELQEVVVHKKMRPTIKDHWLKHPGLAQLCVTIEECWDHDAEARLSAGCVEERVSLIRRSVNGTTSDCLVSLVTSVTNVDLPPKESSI

Turning to `COCCN[C@H]1CC[C@H](Nc2cc(-c3csc(NCC4(C#N)CCOCC4)n3)c(Cl)cn2)CC1`, the Activity was found to be 97% in [1]; 100% in data set [2]; 91% in data set [3]; 89% in data set [4]; 97% in data set [5]; 100% in data set [6]. Moreover, the Activity turned out to be 81% in data set [7]; 100% in data set [8]; 99% in [9]; 98% in data set [10]; 95% in data set [11]; 88% in [12]. Moreover, the Activity in data set [13] turned out to be 94%; in data set [14], 95%; in data set [15], 96%; in [16], 100%; in data set [18], 100%. Also, the Ratio IC50 in the data set filed under Homo sapiens was > 1000. In addition, the Vd in [17] came to 18.2 L/kg. For the same molecule, the outcome in the data set with HL-60 was inactive.
